Calls of active or inactive are those of the source. No cut-off for these calls is given here.
What was measured:
[1] = biological target: T1, Transient receptor potential cation channel subfamily M member 8 (Rattus norvegicus, UniProt Q8R455); assay: Antagonist activity at recombinant rat TRPM8 expressed in HEK293 cells assessed as inhibition of icilin-induced intracellular calcium accumulation preincubated for 5 mins followed by icilin addition by Fluo-4-AM probe-based spectrofluorimetric assay; type: cell-based
T1 sequence (Q8R455 whole entry): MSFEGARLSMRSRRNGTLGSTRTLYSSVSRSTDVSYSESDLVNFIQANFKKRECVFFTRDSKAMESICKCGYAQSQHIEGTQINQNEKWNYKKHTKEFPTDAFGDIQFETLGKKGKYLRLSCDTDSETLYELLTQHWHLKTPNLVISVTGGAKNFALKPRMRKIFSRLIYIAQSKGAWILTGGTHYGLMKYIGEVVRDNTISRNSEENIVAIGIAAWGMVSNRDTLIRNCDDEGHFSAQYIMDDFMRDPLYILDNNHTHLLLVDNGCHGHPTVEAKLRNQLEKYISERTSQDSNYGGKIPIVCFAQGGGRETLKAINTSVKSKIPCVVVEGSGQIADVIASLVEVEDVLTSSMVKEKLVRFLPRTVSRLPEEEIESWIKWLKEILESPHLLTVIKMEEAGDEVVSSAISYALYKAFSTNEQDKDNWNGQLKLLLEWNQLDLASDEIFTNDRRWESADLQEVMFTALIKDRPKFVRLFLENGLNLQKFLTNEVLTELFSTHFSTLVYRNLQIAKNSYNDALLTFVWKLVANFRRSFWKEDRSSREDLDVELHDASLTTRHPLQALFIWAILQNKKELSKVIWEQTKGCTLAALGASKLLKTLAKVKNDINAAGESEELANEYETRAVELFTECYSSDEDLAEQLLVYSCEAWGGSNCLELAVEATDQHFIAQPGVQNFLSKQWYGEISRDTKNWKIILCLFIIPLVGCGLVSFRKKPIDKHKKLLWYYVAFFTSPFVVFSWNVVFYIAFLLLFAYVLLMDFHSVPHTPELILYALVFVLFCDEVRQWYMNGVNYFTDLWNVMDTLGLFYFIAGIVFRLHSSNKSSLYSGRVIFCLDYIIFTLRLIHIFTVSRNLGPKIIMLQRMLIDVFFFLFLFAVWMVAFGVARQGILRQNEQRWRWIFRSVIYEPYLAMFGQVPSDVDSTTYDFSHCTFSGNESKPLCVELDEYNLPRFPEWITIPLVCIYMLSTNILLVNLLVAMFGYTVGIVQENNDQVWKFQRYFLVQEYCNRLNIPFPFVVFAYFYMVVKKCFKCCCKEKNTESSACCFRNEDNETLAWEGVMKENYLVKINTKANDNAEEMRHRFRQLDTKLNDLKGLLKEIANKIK
Method in brief: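 HEK-293 cells stably expressing the listed TRP channel (human TRPV1; rat TRPM8, TRPA1, TRPV2, TRPV3 or TRPV4) were Fluo-4-AM loaded (4 µM, 1 h, 25 °C) and suspended in Tyrode's buffer pH 7.4. Compound was added 5 min before agonist: icilin 0.25 µM (TRPM8), capsaicin 0.1 µM (TRPV1), AITC 100 µM (TRPA1), LPC 3 µM (TRPV2), thymol 100 µM (TRPV3), 4α-PDD 1 µM (TRPV4). Agonist alone was taken as 100%. IC50 from sigmoidal fit, at least triplicate.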

[2] = biological target: T1, Transient receptor potential cation channel subfamily M member 8; assay: Agonist activity at recombinant rat TRPM8 expressed in HEK293 cells assessed as increase in intracellular calcium accumulation by Fluo-4-AM probe-based spectrofluorimetric assay; type: cell-based
Method in brief: (§1)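 HEK-293 cells stably expressing rat TRPM8 were loaded with Fluo-4-AM (4 µM, 0.02% Pluronic F-127) for 1 h at 25 °C in serum-free EMEM. They were then washed and suspended in Tyrode's buffer pH 7.4 in a stirred cuvette. [Ca2+]i fluorescence (ex 488/em 516 nm) was read before and after compound addition. Wild-type HEK-293 response was subtracted. Efficacy is expressed versus 4 µM ionomycin; EC50 comes from a sigmoidal fit.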

[3] = in vitro; settings: C57BL/6, mouse, liver microsomes
[4] = biological target: Transient receptor potential cation channel subfamily M member 8 (Rattus norvegicus) (UniProt Q8R455); assay: Agonist activity at recombinant rat TRPM8 expressed in HEK293 cells assessed as increase in intracellular calcium accumulation by Fluo-4-AM probe-based spectrofluorimetric assay relative to ionomycin; type: cell-based; method in brief: as §1
Chain of Transient receptor potential cation channel subfamily M member 8 (Rattus norvegicus) (Q8R455 whole entry, looked up): as the sequence (Q8R455 whole entry) above

[5] = biological target: Transient receptor potential cation channel subfamily M member 8 (Rattus norvegicus) (UniProt Q8R455); assay: Agonist activity at recombinant rat TRPM8 expressed in HEK293 cells assessed as increase in intracellular calcium accumulation up to 10 uM by Fluo-4-AM probe-based spectrofluorimetric assay; type: cell-based; method in brief: as §1

Row | IC50 [1] [µM] | EC50 ([2]; hek293) | CLint scaled at 1 h, 3 µM [3] [mL/min/kg] | Activity [4] [%] | EC50 ([2]; read-out: EC50) [µM] | Activity [5] | SMILES
1 | 19.8 | Not Active | 52.9 | – | – | – | COc1cc2c(cc1OC)[C@H](c1ccccc1Cl)N(C(=O)N1CCc3cc(OC)c(OC)cc3[C@@H]1c1ccccc1Cl)CC2 (racemic)
2 | 31.7 | Not Active | – | – | – | – | COc1ccc(CCNC(=O)N2CCc3cc(OC)c(OC)cc3C2c2ccc(Cl)cc2)cc1OC (configuration not stated)
3 | > 50 | Not Active | – | – | – | – | COc1cc2c(cc1OC)[C@@H](c1ccc(F)cc1)N(C(=O)N1CCc3cc(OC)c(OC)cc3[C@@H]1c1ccc(F)cc1)CC2
4 | > 50 | Not Active | – | – | – | – | COc1cc2c(cc1OC)C(c1ccc(C(F)(F)F)cc1)N(C(C)=O)CC2 (configuration not stated)
5 | 22.9 | Not Active | – | – | – | – | COc1cc2c(cc1OC)C(c1cccc(-c3cccc([N+](=O)[O-])c3)n1)=NCC2
6 | 39.3 | Not Active | – | – | – | – | COc1ccc(/C=C2\NC(=O)[C@@H]3Cc4cc(OC)c(OC)cc4[C@@H](c4ccccc4Cl)N3C2=O)cc1OC
7 | 1.2 | Not Active | 39.6 | – | – | – | COc1ccc(CCNC(=O)N2CCc3cc(OC)c(OC)cc3C2c2ccccc2)cc1OC (configuration not stated)
8 | > 50 | – | – | 15.3 | 26.1 | inactive | CCC1c2cc(OC)c(OC)cc2CCN1C(=O)NCCc1cc(OC)c(OC)cc1C(CC)S(=O)(=O)c1ccc(C)cc1 (configuration not stated)
9 | > 50 | Not Active | – | – | – | – | COc1cc2c(cc1OC)[C@@H](c1ccc(Oc3ccc([N+](=O)[O-])cc3)cc1)N(C(=O)N1CCc3cc(OC)c(OC)cc3[C@@H]1c1ccc(Oc3ccc([N+](=O)[O-])cc3)cc1)CC2
10 | > 50 | Not Active | – | – | – | – | COc1cc(C[C@@H]2NC(=O)[C@H](Cc3cc(OC)c(OC)c(C)c3OC)NC2=O)c(OC)c(C)c1OC (racemic)
11 | > 50 | Not Active | – | – | – | – | COc1cc2c(cc1OC)[C@H](c1ccc(Oc3ccc([N+](=O)[O-])cc3)cc1)N(C(=O)N1CCc3cc(OC)c(OC)cc3[C@@H]1c1ccc(Oc3ccc([N+](=O)[O-])cc3)cc1)CC2 (racemic)
12 | 12.8 | – | – | 14.7 | 15.9 | inactive | COc1ccc(/C=C2\NC(=O)[C@@H]3Cc4cc(OC)c(OC)cc4[C@@H](c4ccccc4)N3C2=O)cc1OC
13 | > 50 | Not Active | – | – | – | – | COc1cc2c(cc1OC)C(c1ccc([N+](=O)[O-])cc1[N+](=O)[O-])NCC2 (racemic)
14 | 48.2 | Not Active | – | – | – | – | COc1ccc(CCNC(=O)N2CCc3cc(OC)c(OC)cc3C2c2ccc(Br)cc2)cc1OC (configuration not stated)
15 | > 50 | Not Active | – | – | – | – | COc1cc2c(cc1OC)C(c1ccc(Cl)cc1)NCC2 (racemic)
16 | 35.2 | Not Active | – | – | – | – | COc1ccc(/C=C2\NC(=O)[C@@H]3Cc4cc(OC)c(OC)cc4[C@@H](c4cccc([N+](=O)[O-])c4)N3C2=O)cc1OC
17 | 8.5 | Not Active | – | – | – | – | CCC[C@H]1c2cc(OC)c(OC)cc2CCN1C(=O)N1CCc2cc(OC)c(OC)cc2[C@@H]1CCC (racemic)

Row | IC50 [1] [µM] | EC50 ([2]; hek293) | CLint scaled at 1 h, 3 µM [3] [mL/min/kg] | Activity [4] [%] | EC50 ([2]; read-out: EC50) [µM] | Activity [5] | SMILES
18 | 46.1 | Not Active | – | – | – | – | COc1ccc(CCNC(=O)N2CCc3cc(OC)c(OC)cc3C2c2ccccc2Cl)cc1OC (racemic)
19 | 30.6 | Not Active | – | – | – | – | COc1ccc(OC)c(C[C@@H]2NC(=O)[C@@H]3Cc4c(OC)ccc(OC)c4[C@@H](/C=C/c4ccccc4)N3C2=O)c1 (racemic)
20 | > 50 | Not Active | – | – | – | – | COc1cc2c(cc1OC)C(c1cccc(-c3cccc([N+](=O)[O-])c3)n1)NCC2 (racemic)
21 | > 50 | – | – | 22.7 | 14.2 | inactive | COc1cc2c(cc1OC)[C@H](c1ccc([N+](=O)[O-])cc1)N(C(=O)N1CCc3cc(OC)c(OC)cc3[C@@H]1c1ccc([N+](=O)[O-])cc1)CC2 (racemic)
22 | 8.8 | Not Active | – | – | – | – | COc1c(C)c(OC)c(OC)c2c1C[C@H]1C(=O)N3[C@@H](Cc4c(OC)c(C)c(OC)c(OC)c4[C@@H]3/C=C/c3ccccc3)C(=O)N1[C@H]2/C=C/c1ccccc1 (racemic)
23 | 2.2 | Not Active | 19.1 | – | – | – | COc1cc2c(cc1OC)[C@H](c1ccc(Br)cc1)N(C(=O)N1CCc3cc(OC)c(OC)cc3[C@@H]1c1ccc(Br)cc1)CC2 (racemic)
24 | 43.7 | Not Active | – | – | – | – | COc1cc2c(cc1OC)[C@H](c1cccc(-c3cccc([N+](=O)[O-])c3)n1)N(C(=O)N1CCc3cc(OC)c(OC)cc3[C@@H]1c1cccc(-c3cccc([N+](=O)[O-])c3)n1)CC2 (racemic)
25 | > 50 | Not Active | – | – | – | – | COc1ccc(CCNC(=O)N2CCc3cc(OC)c(OC)cc3C2c2cccc([N+](=O)[O-])c2)cc1OC (configuration not stated)
26 | > 50 | Not Active | – | – | – | – | CCC1c2cc(OC)c(OC)cc2CCN1C(=O)NCCc1ccc(OC)c(OC)c1 (configuration not stated)
27 | 3.2 | – | – | 26.6 | 20.8 | inactive | COc1cc(C[C@@H]2NC(=O)[C@@H]3Cc4c(OC)c(C)c(OC)c(OC)c4[C@H](/C=C/c4ccccc4)N3C2=O)c(OC)c(C)c1OC (racemic)
28 | 10.6 | Not Active | – | – | – | – | COc1cc2c(cc1OC)[C@@H](c1ccc(C(F)(F)F)cc1)N(C(=O)N1CCc3cc(OC)c(OC)cc3[C@@H]1c1ccc(C(F)(F)F)cc1)CC2
29 | 44.4 | Not Active | – | – | – | – | COc1cc2c(cc1OC)[C@H](c1cccc([N+](=O)[O-])c1)N(C(=O)N1CCc3cc(OC)c(OC)cc3[C@@H]1c1cccc([N+](=O)[O-])c1)CC2 (racemic)
30 | > 50 | Not Active | – | – | – | – | COc1cc2c(cc1OC)[C@H](c1ccc3ccccc3c1)N(C(=O)N1CCc3cc(OC)c(OC)cc3[C@@H]1c1ccc3ccccc3c1)CC2 (racemic)
31 | 42.4 | Not Active | – | – | – | – | COc1ccc(/C=C2\NC(=O)[C@@H]3Cc4cc(OC)c(OC)cc4[C@@H](c4ccc(Br)cc4)N3C2=O)cc1OC
32 | > 50 | Not Active | – | – | – | – | CCCC1c2cc(OC)c(OC)cc2CCN1C(=O)NCCc1ccc(OC)c(OC)c1 (configuration not stated)
33 | 0.18 | Not Active | 10.1 | – | – | – | COc1cc2c(cc1OC)[C@H](c1ccc(C(F)(F)F)cc1)N(C(=O)N1CCc3cc(OC)c(OC)cc3[C@@H]1c1ccc(C(F)(F)F)cc1)CC2 (racemic)
34 | > 50 | Not Active | – | – | – | – | COc1ccc(CCNC(=O)NCCc2ccc(OC)c(OC)c2)cc1OC

Row | SMILES | IC50 [1] [µM] | EC50 ([2]; hek293) | CLint scaled at 1 h, 3 µM [3] [mL/min/kg] | Activity [4] [%] | EC50 ([2]; read-out: EC50) [µM] | Activity [5]
35 | COc1cc2c(cc1OC)[C@H](c1ccc([N+](=O)[O-])cc1[N+](=O)[O-])N(C(=O)N1CCc3cc(OC)c(OC)cc3[C@@H]1c1ccc([N+](=O)[O-])cc1[N+](=O)[O-])CC2 (racemic) | > 50 | Not Active | – | – | – | –
